What was measured:
[1] = folding enthalpy; higher = less favourable; fluorescence melt of hairpins on a sequencing array, two-state fit; conditions: sodium 0.088 M
Method in brief: (§1)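 Two-state fits, bootstrapped, provided melting temperature and folding enthalpy from Cy3 fluorescence normalised to pre-quench Cy3 and to control constructs. Library hairpins with annealed Cy3 and quencher oligos were imaged on a sequenced MiSeq flow cell in 50 mM Na-HEPES pH 8.0, 25 mM NaCl, at 2.5 °C intervals up to 60 °C. Four replicates were combined with inverse-variance weighting. A 9.35 °C upward shift was applied to fitted temperatures to match UV melts.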

[2] = melting temperature; fluorescence melt of hairpins on a sequencing array, two-state fit, raised by 9.35 °C to match UV melts; conditions: sodium 0.088 M
Method in brief: as §1

Row | Sequence | folding enthalpy [1] [kcal/mol] | Tm [2] [°C]
1 | GATCAGAACGCTGATC ((((((....)))))) | -29.5 | 47.3
2 | GCGTTCGGAAACGAATGC ((.((((....)))).)) | -42.1 | 58.7
3 | GAGATCCGAAAGGAGCTC (((.(((....))).))) | -44.9 | 60.8
4 | CGAACCCGGAAACGGTCG (((..(((....)))))) | -13 | 36.7
5 | GGATCAGGAAACTGGTCC (((.(((....))).))) | -39.2 | 51.3
6 | GAGATGGCGAAAGCCCTC (((..(((....)))))) | -10.3 | 32.8
7 | GATCGCGGGGGCGATC ((((((....)))))) | -27.7 | 69.3
8 | GCAGAGCGAAAGCTGAGC ((..(((....)))..)) | -11.8 | 43.1
9 | GTTCTCGAAAGAGTGAAC ((((((....)))..))) | -14.7 | 29.4
10 | GGGTTCGAAAGAAGCCC ((((((....))).))) | -24.1 | 55.7
11 | GACGTAGGAAACTACATC ((.((((....)))).)) | -13.1 | 28.4
12 | GCAACCGAAAGGTAGTGC ((((((....)))..))) | -20.1 | 41.2
13 | GTCCTGACGAAAGTCGAC (((..(((....)))))) | -10.3 | 29.1
14 | GTCCTCCGAAAGGAGAC (((.(((....)))))) | -15.9 | 47.5
15 | GATCTAAGTGTAGATC ((((((....)))))) | -28.5 | 39.3
16 | GAGAGGGAAACCTCTC ((((((....)))))) | -36.2 | 55.3
17 | GAAGACGAAAGTCACTTC ((((((....)))..))) | -17.5 | 35
18 | GAAGCGGGAAACCGTTTC (((.(((....))).))) | -28.2 | 47.1
19 | GCCCCTGGAAACAGGGAC (.(((((....))))).) | -13.9 | 51.1
20 | GCTCACGGAAACGCGAGC ((((.((....)).)))) | -51.9 | 53.4
21 | GAGACCGAAAGGTCCTC ((((((....))).))) | -10.4 | 53.6
22 | GTTGACGAAAGTCTAAC ((((((....))).))) | -14.7 | 39.7
23 | GATCATGGAAACATGGTC ((.((((....)))).)) | -25.8 | 46.6

Row | Sequence | folding enthalpy [1] [kcal/mol] | Tm [2] [°C]
24 | GCGTATTTACGC ((((....)))) | -26.7 | 54.5
25 | GATCCGTATCCGGATC ((((((....)))))) | -39 | 58.2
26 | GCAATGCGAAAGCCTGGC ((.(.((....)).).)) | -13.8 | 34.2
27 | GTGCGTCGAAAGACCCAC (((.(((....))).))) | -26.2 | 45.8
28 | GATCCCCGGGGGGATC ((((((....)))))) | -29.9 | 66.6
29 | GAACCGAAAGGTTC (((((....))))) | -25.6 | 67.7
30 | GGCTTCGAAAGAATTGCC ((((((....)))..))) | -23.3 | 35.4
31 | GATGGCGAAAGCCAGATC ((((((....)))..))) | -15.7 | 50
32 | GTTGAAGCGAAAGCTAAC (((..(((....)))))) | -13.5 | 34.3
33 | GTACCTGGAAACAGATAC (((.(((....))).))) | -18.8 | 32.7
34 | GGACAGTCGAAAGACTCC (((..(((....)))))) | -12.8 | 31
35 | GAGACCGGAAACGGTCCC (.(((((....))))).) | -10.2 | 46.9
36 | GTGCACGGAAACGCACAC (((..((....))..))) | -19.9 | 38.5
37 | GTGGGGAAACCCAC (((((....))))) | -25.7 | 62
38 | GAATGACGAAAGTCTTC (((.(((....)))))) | -16.6 | 34.6
39 | GACCCCACGAAAGTGGTC (((..(((....)))))) | -8.51 | 28.9
40 | GCTATGCGAAAGCAGGGC ((..(((....)))..)) | -22.2 | 54.8
41 | CGTACGGAAACGTCGACG ((((((....)))..))) | -12.9 | 37.5
42 | CGTATTCGGAAACGAACG (((..(((....)))))) | -17.2 | 28.4
43 | TGGTCGAAAGACCA (((((....))))) | -19.1 | 66.8
44 | GCTCACGCGAAAGCGAGC (((..(((....)))))) | -15.1 | 47.8
45 | GATCAAGTATTGATC ((((((...)))))) | -43.4 | 51.8
46 | GCGAGGCGAAAGCTGCGC (((..((....))..))) | -29.5 | 65.1

Row | Sequence | folding enthalpy [1] [kcal/mol] | Tm [2] [°C]
47 | GGAGACCGAAAGGTTTCC (((.(((....))).))) | -41.5 | 55.5
48 | GCCGTGCGAAAGCGTGGC (((..((....))..))) | -37.1 | 63.4
49 | GGATAACCGAAAGGTTCC (((..(((....)))))) | -14.1 | 32.4
50 | GAACATGCGAAAGCATTC (((..(((....)))))) | -11 | 26.6
51 | GCCGAGCGAAAGCACCGC ((.(.((....)).).)) | -14.1 | 38.5
52 | GATCACGTTGTGATC ((((((...)))))) | -38.1 | 60.1
53 | GACATTACGAAAGTAGTC (((..(((....)))))) | -14.8 | 27.4
54 | GTGAGAGCGAAAGCTCAC (((..(((....)))))) | -14.5 | 48.6
55 | GGTGGCCCGAAAGGGACC (((..(((....)))))) | -12.7 | 52.2
56 | GGTGACGAAAGTCCCACC ((((((....)))..))) | -12.9 | 43.4
57 | GAGGAACGAAAGTTCTC (((.(((....)))))) | -13.6 | 38.9
58 | GCGGTAGTCCGC ((((....)))) | -21.9 | 58.8
59 | GCCACGCGAAAGCGCTGC ((..(((....)))..)) | -11 | 37.4
60 | GCACTGCGAAAGCTGGGC ((.(.((....)).).)) | -36.6 | 64.3
61 | GCTCTCTCGAAAGAGAGC (((..(((....)))))) | -26.9 | 60.3
62 | GAGAGCGAAAGCTCGCTC ((((((....)))..))) | -13 | 66.9
63 | GATCGGGGACCGATC ((((((...)))))) | -37.2 | 66.8
64 | GATCAGAATTCTGATC ((((((....)))))) | -43.5 | 50.4
65 | GACCCAGAAATGGGTC ((((((....)))))) | -35.3 | 64
66 | GATCGTGGAAACACAATC (((.(((....))).))) | -17.6 | 34.3
67 | GATCTTGCTGAAGATC ((((((....)))))) | -31.4 | 43.2
68 | GTCATAGCGAAAGCTGAC (((..(((....)))))) | -22.8 | 46.6
69 | GAACGCGAAAGCGCTTC ((((((....))).))) | -14.3 | 48.6

Source: the array DNA melting data of Ke et al. (doi:10.1101/2024.01.08.574731)
